Measured values from paper PMC355911 (Journal of Insect Science, 2002).

Legend:
[1] = biological target: T1, DmEcR/DmUSP (Drosophila melanogaster, UniProt P34021); assay: UV-irradiation of receptor complex with ligand, then [3H]ponasterone A binding; details: ligand 100 nM, 350 nm for 20 min, [3H]ponA 2.55 nM
T1 sequence (P34021 1-878): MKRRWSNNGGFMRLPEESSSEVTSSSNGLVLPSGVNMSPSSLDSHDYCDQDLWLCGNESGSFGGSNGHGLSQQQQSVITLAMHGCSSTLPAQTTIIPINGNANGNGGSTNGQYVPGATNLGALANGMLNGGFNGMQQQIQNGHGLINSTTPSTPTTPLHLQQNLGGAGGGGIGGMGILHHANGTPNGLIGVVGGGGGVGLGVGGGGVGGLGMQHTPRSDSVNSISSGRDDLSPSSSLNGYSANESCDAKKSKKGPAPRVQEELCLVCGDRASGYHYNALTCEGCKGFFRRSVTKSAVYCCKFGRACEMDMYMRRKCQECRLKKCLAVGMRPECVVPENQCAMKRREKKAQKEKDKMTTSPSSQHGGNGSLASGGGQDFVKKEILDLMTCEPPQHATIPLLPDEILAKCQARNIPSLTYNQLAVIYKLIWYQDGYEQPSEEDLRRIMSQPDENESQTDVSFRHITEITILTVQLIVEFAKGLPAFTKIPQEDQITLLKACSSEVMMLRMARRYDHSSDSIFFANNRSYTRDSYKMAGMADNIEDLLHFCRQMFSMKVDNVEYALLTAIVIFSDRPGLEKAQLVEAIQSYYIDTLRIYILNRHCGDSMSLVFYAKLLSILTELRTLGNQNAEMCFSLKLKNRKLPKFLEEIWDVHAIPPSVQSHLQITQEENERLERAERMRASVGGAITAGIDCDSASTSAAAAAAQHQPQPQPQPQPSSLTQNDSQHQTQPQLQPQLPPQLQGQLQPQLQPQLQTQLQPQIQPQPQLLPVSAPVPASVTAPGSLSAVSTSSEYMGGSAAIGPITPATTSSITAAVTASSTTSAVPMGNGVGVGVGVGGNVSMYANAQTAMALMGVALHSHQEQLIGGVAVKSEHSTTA
T1 sequence (P20153 1-508 partner): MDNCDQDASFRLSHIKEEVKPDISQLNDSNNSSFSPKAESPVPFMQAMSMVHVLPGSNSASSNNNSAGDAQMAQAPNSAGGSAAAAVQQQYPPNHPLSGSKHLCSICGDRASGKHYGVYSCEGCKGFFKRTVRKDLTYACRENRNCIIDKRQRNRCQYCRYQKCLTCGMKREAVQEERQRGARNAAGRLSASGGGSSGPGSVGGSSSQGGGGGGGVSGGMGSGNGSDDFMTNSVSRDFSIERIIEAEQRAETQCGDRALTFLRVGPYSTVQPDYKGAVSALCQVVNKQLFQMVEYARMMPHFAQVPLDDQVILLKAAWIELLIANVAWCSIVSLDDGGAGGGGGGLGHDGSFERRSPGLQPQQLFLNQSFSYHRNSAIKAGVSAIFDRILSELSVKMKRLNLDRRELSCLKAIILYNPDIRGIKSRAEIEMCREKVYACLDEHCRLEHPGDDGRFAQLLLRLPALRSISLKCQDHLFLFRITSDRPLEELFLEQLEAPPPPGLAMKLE
Summary of the method: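 Crude extracts of bacterially expressed DmEcR/DmUSP were incubated with 100 nM ligand at 7°C for 16 h to equilibrium. Samples were irradiated in quartz tubes on a merry-go-round at 350 nm for 20 min, with non-irradiated controls. Unbound steroid was stripped with fatty-acid-free BSA plus dextran-coated charcoal (10 mM Tris/HCl, pH 7.2), 5 min ice-cold, then spun at 13,000 × g. Supernatant was equilibrated with 2.55 nM [3H]ponA at 7°C, DCC-stripped again, and scintillation-counted. Duplicates.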

[2] = biological target: T2, CfEcR/CfUSP (Choristoneura fumiferana, UniProt O77255); assay: UV-irradiation of receptor complex with ligand, then [3H]ponasterone A binding; details: ligand 100 nM, 350 nm for 20 min, [3H]ponA 2.55 nM
T2 sequence (O77255 1-541): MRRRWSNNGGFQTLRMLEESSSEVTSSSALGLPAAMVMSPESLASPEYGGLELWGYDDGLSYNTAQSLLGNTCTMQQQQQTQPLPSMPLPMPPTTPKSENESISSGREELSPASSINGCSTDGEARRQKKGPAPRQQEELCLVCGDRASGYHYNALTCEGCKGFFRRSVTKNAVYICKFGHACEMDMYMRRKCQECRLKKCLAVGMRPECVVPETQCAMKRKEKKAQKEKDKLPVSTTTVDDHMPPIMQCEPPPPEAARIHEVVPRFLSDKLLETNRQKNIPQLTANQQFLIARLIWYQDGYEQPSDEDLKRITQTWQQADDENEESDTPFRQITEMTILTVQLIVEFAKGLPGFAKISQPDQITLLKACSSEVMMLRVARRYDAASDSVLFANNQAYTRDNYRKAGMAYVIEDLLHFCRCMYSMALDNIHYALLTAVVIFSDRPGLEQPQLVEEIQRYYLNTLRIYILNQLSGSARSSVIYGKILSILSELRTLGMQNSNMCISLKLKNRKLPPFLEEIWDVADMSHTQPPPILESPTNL
T2 sequence (O76202 1-472 partner): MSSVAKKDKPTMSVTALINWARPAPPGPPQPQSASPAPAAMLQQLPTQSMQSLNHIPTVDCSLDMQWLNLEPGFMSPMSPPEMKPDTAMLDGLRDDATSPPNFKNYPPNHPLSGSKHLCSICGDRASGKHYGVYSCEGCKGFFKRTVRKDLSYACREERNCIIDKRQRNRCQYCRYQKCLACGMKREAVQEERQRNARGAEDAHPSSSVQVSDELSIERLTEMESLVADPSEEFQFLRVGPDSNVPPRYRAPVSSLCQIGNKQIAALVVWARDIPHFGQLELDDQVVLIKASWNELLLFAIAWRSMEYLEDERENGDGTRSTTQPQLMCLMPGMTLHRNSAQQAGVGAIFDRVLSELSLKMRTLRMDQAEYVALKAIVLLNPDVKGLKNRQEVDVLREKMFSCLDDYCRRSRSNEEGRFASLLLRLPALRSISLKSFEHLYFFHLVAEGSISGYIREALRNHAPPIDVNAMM

binding capacity for [3H]ponasterone A after irradiation with ligand (in words) ([1]; listed as 20E) | binding capacity for [3H]ponasterone A after irradiation with ligand (in words) ([2]; listed as 20E) | SMILES | binding capacity for [3H]ponasterone A after irradiation with ligand (in words) [1] | binding capacity for [3H]ponasterone A after irradiation with ligand (in words) [2]
no blocking | no blocking | CC(C)(O)CC[C@@H](O)[C@](C)(O)[C@H]1CC[C@@]2(O)C3=CC(=O)[C@@H]4C[C@@H](O)[C@@H](O)C[C@]4(C)[C@H]3CC[C@]12C [compound 1, 20-hydroxyecdysone] |  | 
 |  | CC(C)CC[C@@H](O)[C@](C)(O)[C@H]1CC[C@@]2(O)C3=CC(=O)[C@@H]4C[C@@H](O)[C@@H](O)C[C@]4(C)C3=CC[C@]12C [compound 5, dacryhainansterone] | significantly reduced | significantly reduced
